Measured values reported in ChEMBL document CHEMBL4312005, “Optimization of pyrrolizine-based Schiff bases with 4-thiazolidinone motif: Design, synthesis and investigation of cytotoxicity and anti-inflammatory potency” (Eur J Med Chem, 2020).

Key:
[1] = system: Rattus norvegicus; assay: Antiinflammatory activity against albino rats assessed as inhibition of carrageenan-induced paw edema at 15 mg/kg, po measured after 2 hrs relative to control; format: functional
Procedure, shortened: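 Winter carrageenan rat paw oedema model in adult albino rats of both sexes (100-140 g). Compounds given orally before carrageenan injection into the paw. Oedema inhibition % versus untreated control read at 2-4 h post-carrageenan. Significance versus control was tested at P < 0.05, 0.01 and 0.001. Animal work approved by the Umm Al-Qura University pharmacy ethics committee.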

[2] = system: Rattus norvegicus; assay: Antiinflammatory activity against albino rats assessed as inhibition of carrageenan-induced paw edema at 15 mg/kg, po measured after 4 hrs relative to control; format: functional
Procedure, shortened: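 Carrageenan rat paw edema (Winter method) in male and female adult albino rats (100-140 g). […] Swelling inhibition expressed as % of control at 2-4 h after carrageenan injection.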

COc1ccc2c(c1)c(CC(=O)O)c(C)n2C(=O)c1ccc(Cl)cc1 [INDOMETHACIN]
inhibition in vivo at 15 mg/kg [1]: 32.3% | inhibition in vivo at 15 mg/kg [2]: 56.4%
